From ChEMBL document CHEMBL3734675, “Synthesis, antimycobacterial and antibacterial activity of fluoroquinolone derivatives containing an 3-alkoxyimino-4-(cyclopropylanimo)methylpyrrolidine moiety” (2015)
Converted amounts (≈) assume the structure as drawn.

Tests used:
Format in all cases: functional
Enterococcus faecium [1] = experiment: Antibacterial activity against Enterococcus faecium 14-6 after 18 to 24 hrs by two-fold serial dilution method
Method in brief: (§1)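 Twofold serial dilution in agar media against Gram-positive and Gram-negative strains. Plates incubated at 35 °C for 18–24 h. MIC read as the lowest compound concentration giving complete inhibition of bacterial growth.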

Escherichia coli [2] = experiment: Antibacterial activity against Escherichia coli 14-2 after 18 to 24 hrs by two-fold serial dilution method; method in brief: as §1
Staphylococcus aureus [3] = experiment: Antibacterial activity against methicillin-resistant Staphylococcus aureus 14-4 after 18 to 24 hrs by two-fold serial dilution method
Method in brief: (§2)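 Agar media, standard twofold serial dilution. MIC is the lowest concentration giving complete inhibition of bacterial growth after incubation at 35 °C for 18–24 h. Ciprofloxacin and levofloxacin were run as comparators.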

Enterococcus faecalis [4] = experiment: Antibacterial activity against Enterococcus faecalis 14-2 after 18 to 24 hrs by two-fold serial dilution method; method in brief: as §1
[5] = test system: Staphylococcus epidermidis; experiment: Antibacterial activity against methicillin-resistant Staphylococcus epidermidis 14-21 after 18 to 24 hrs by two-fold serial dilution method; method in brief: as §2
Pseudomonas aeruginosa [6] = experiment: Antibacterial activity against Pseudomonas aeruginosa 14-9 after 18 to 24 hrs by two-fold serial dilution method; method in brief: as §1
Staphylococcus aureus [7] = experiment: Antibacterial activity against methicillin-resistant Staphylococcus aureus 14-5 after 18 to 24 hrs by two-fold serial dilution method; method in brief: as §2
Pseudomonas aeruginosa [8] = experiment: Antibacterial activity against Pseudomonas aeruginosa 14-16 after 18 to 24 hrs by two-fold serial dilution method; method in brief: as §1
Klebsiella pneumoniae [9] = experiment: Antibacterial activity against extended-spectrum beta-lactamase producing Klebsiella pneumoniae 14-18 after 18 to 24 hrs by two-fold serial dilution method; method in brief: as §1
Klebsiella pneumoniae [10] = experiment: Antibacterial activity against Klebsiella pneumoniae 14-2 after 18 to 24 hrs by two-fold serial dilution method; method in brief: as §1
[11] = test system: Mycobacterium tuberculosis; experiment: Antimycobacterial activity against Mycobacterium tuberculosis H37Rv ATCC 27294 incubated for 7 days by microplate Alamar Blue assay; conditions: H37Rv ATCC 27294, 168 h
Method in brief: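 Fluorescence read-out. MIC is the lowest concentration that reduces fluorescence by at least 90% relative to the mean of replicate bacterium-only controls. Isoniazid and rifampicin were included as reference drugs.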

Escherichia coli [12] = experiment: Antibacterial activity against extended-spectrum beta-lactamase producing Escherichia coli 14-2 after 18 to 24 hrs by two-fold serial dilution method; method in brief: as §1
[13] = test system: Staphylococcus epidermidis; experiment: Antibacterial activity against methicillin-sensitive Staphylococcus epidermidis 14-2 after 18 to 24 hrs by two-fold serial dilution method; method in brief: as §1
Pseudomonas aeruginosa [14] = experiment: Antibacterial activity against Pseudomonas aeruginosa 14-15 after 18 to 24 hrs by two-fold serial dilution method; method in brief: as §1
Staphylococcus aureus [15] = experiment: Antibacterial activity against Staphylococcus aureus CMCC 26003 after 18 to 24 hrs by two-fold serial dilution method; method in brief: as §1
Pseudomonas aeruginosa [16] = experiment: Antibacterial activity against Pseudomonas aeruginosa 14-14 after 18 to 24 hrs by two-fold serial dilution method; method in brief: as §1
[17] = test system: Staphylococcus epidermidis; experiment: Antibacterial activity against methicillin-resistant Staphylococcus epidermidis 14-39 after 18 to 24 hrs by two-fold serial dilution method; method in brief: as §2
Staphylococcus aureus [18] = experiment: Antibacterial activity against methicillin-sensitive Staphylococcus aureus 14-4 after 18 to 24 hrs by two-fold serial dilution method; method in brief: as §1
[19] = test system: Staphylococcus epidermidis; experiment: Antibacterial activity against methicillin-resistant Staphylococcus epidermidis 14-37 after 18 to 24 hrs by two-fold serial dilution method; method in brief: as §2
Klebsiella pneumoniae [20] = experiment: Antibacterial activity against extended-spectrum beta-lactamase producing Klebsiella pneumoniae 14-17 after 18 to 24 hrs by two-fold serial dilution method; method in brief: as §1
Enterococcus faecium [21] = experiment: Antibacterial activity against Enterococcus faecium 14-2 after 18 to 24 hrs by two-fold serial dilution method; method in brief: as §1
[22] = test system: Staphylococcus epidermidis; experiment: Antibacterial activity against methicillin-resistant Staphylococcus epidermidis 14-22 after 18 to 24 hrs by two-fold serial dilution method; method in brief: as §2
Enterococcus faecium [23] = experiment: Antibacterial activity against Enterococcus faecium 14-5 after 18 to 24 hrs by two-fold serial dilution method; method in brief: as §1
Escherichia coli [24] = experiment: Antibacterial activity against extended-spectrum beta-lactamase producing Escherichia coli 14-1 after 18 to 24 hrs by two-fold serial dilution method; method in brief: as §1
Escherichia coli [25] = experiment: Antibacterial activity against Escherichia coli 14-1 after 18 to 24 hrs by two-fold serial dilution method; method in brief: as §1
Klebsiella pneumoniae [26] = experiment: Antibacterial activity against Klebsiella pneumoniae 14-1 after 18 to 24 hrs by two-fold serial dilution method; method in brief: as §1
Klebsiella pneumoniae [27] = experiment: Antibacterial activity against Klebsiella pneumoniae 14-4 after 18 to 24 hrs by two-fold serial dilution method; method in brief: as §1
Klebsiella pneumoniae [28] = experiment: Antibacterial activity against extended-spectrum beta-lactamase producing Klebsiella pneumoniae 14-19 after 18 to 24 hrs by two-fold serial dilution method; method in brief: as §1
Streptococcus pneumoniae = experiment: Antibacterial activity against methicillin-resistant Streptococcus pneumoniae ATCC 19615 after 18 to 24 hrs by two-fold serial dilution method; method in brief: as §2
Klebsiella pneumoniae [29] = experiment: Antibacterial activity against Klebsiella pneumoniae 14-3 after 18 to 24 hrs by two-fold serial dilution method; method in brief: as §1
Enterococcus faecalis [30] = experiment: Antibacterial activity against Enterococcus faecalis 14-1 after 18 to 24 hrs by two-fold serial dilution method; method in brief: as §1
Staphylococcus aureus [31] = experiment: Antibacterial activity against methicillin-sensitive Staphylococcus aureus 14-1 after 18 to 24 hrs by two-fold serial dilution method; method in brief: as §1
Escherichia coli [32] = experiment: Antibacterial activity against Escherichia coli ATCC 25922 after 18 to 24 hrs by two-fold serial dilution method; method in brief: as §1
Staphylococcus aureus [33] = experiment: Antibacterial activity against methicillin-sensitive Staphylococcus aureus 14-3 after 18 to 24 hrs by two-fold serial dilution method; method in brief: as §1
Pseudomonas aeruginosa [34] = experiment: Antibacterial activity against Pseudomonas aeruginosa ATCC 27853 after 18 to 24 hrs by two-fold serial dilution method; method in brief: as §1

SMILES | MIC (Enterococcus faecium [1]) [µg/mL] | MIC (Escherichia coli [2]) [µg/mL] | MIC (Staphylococcus aureus [3]) [µg/mL] | MIC (Enterococcus faecalis [4]) [µg/mL] | MIC [5] [µg/mL] | MIC (Pseudomonas aeruginosa [6]) [µg/mL] | MIC (Staphylococcus aureus [7]) [µg/mL] | MIC (Pseudomonas aeruginosa [8]) [µg/mL] | MIC (Klebsiella pneumoniae [9]) [µg/mL] | MIC (Klebsiella pneumoniae [10]) [µg/mL] | MIC90 [11] [µg/mL] | MIC (Escherichia coli [12]) [µg/mL] | MIC [13] [µg/mL] | MIC (Pseudomonas aeruginosa [14]) [µg/mL] | MIC (Staphylococcus aureus [15]) [µg/mL] | MIC (Pseudomonas aeruginosa [16]) [µg/mL] | MIC [17] [µg/mL] | MIC (Staphylococcus aureus [18]) [µg/mL] | MIC [19] [µg/mL] | MIC (Klebsiella pneumoniae [20]) [µg/mL] | also measured
CCO/N=C1/CN(c2c(F)cc3c(=O)c(C(=O)O)cn4c3c2OC[C@@H]4C)CC1(C)CNC1CC1 (stereo not given in full) | 16 (≈ 33.9 µM) | > 128 | 64 (≈ 135 µM) | 1 (≈ 2.12 µM) | 8 (≈ 16.9 µM) | 64 (≈ 135 µM) | 16 (≈ 33.9 µM) | 64 (≈ 135 µM) | 32 (≈ 67.7 µM) | 64 (≈ 135 µM) | 2.76 (≈ 5.84 µM) | > 128 | 32 (≈ 67.7 µM) | 64 (≈ 135 µM) | < 0.008 | 128 (≈ 271 µM) | 8 (≈ 16.9 µM) | 0.06 (≈ 0.127 µM) | 4 (≈ 8.47 µM) | 32 (≈ 67.7 µM) | MIC (Enterococcus faecium [21]): 16 µg/mL (≈ 33.9 µM); MIC [22]: 8 µg/mL (≈ 16.9 µM); MIC (Enterococcus faecium [23]): 4 µg/mL (≈ 8.47 µM); MIC (Escherichia coli [24]): 8 µg/mL (≈ 16.9 µM); MIC (Escherichia coli [25]): > 128 µg/mL; MIC (Klebsiella pneumoniae [26]): 64 µg/mL (≈ 135 µM); MIC (Klebsiella pneumoniae [27]): > 128 µg/mL; MIC (Klebsiella pneumoniae [28]): 32 µg/mL (≈ 67.7 µM); MIC (Streptococcus pneumoniae): 0.25 µg/mL (≈ 0.529 µM); MIC (Klebsiella pneumoniae [29]): > 128 µg/mL; MIC (Enterococcus faecalis [30]): 32 µg/mL (≈ 67.7 µM); MIC (Staphylococcus aureus [31]): 4 µg/mL (≈ 8.47 µM); MIC (Escherichia coli [32]): 2 µg/mL (≈ 4.23 µM); MIC (Staphylococcus aureus [33]): 0.03 µg/mL (≈ 0.0635 µM); MIC (Pseudomonas aeruginosa [34]): 64 µg/mL (≈ 135 µM)
CCO/N=C1/CN(c2nc3c(cc2F)c(=O)c(C(=O)O)cn3-c2nc(N)c(F)cc2F)CC1(C)CNC1CC1 (stereo not given) | 64 (≈ 117 µM) | 128 (≈ 235 µM) | 64 (≈ 117 µM) | 8 (≈ 14.7 µM) | 64 (≈ 117 µM) | 64 (≈ 117 µM) | 64 (≈ 117 µM) | > 128 | > 128 | > 128 | 27.7 (≈ 50.9 µM) | > 128 | 128 (≈ 235 µM) | 128 (≈ 235 µM) | 0.5 (≈ 0.917 µM) | 128 (≈ 235 µM) | 64 (≈ 117 µM) | 4 (≈ 7.33 µM) | 128 (≈ 235 µM) | > 128 | MIC (Enterococcus faecium [21]): 128 µg/mL (≈ 235 µM); MIC [22]: 128 µg/mL (≈ 235 µM); MIC (Enterococcus faecium [23]): 128 µg/mL (≈ 235 µM); MIC (Escherichia coli [24]): 64 µg/mL (≈ 117 µM); MIC (Escherichia coli [25]): > 128 µg/mL; MIC (Klebsiella pneumoniae [26]): > 128 µg/mL; MIC (Klebsiella pneumoniae [27]): > 128 µg/mL; MIC (Klebsiella pneumoniae [28]): > 128 µg/mL; MIC (Streptococcus pneumoniae): 16 µg/mL (≈ 29.3 µM); MIC (Klebsiella pneumoniae [29]): > 128 µg/mL; MIC (Enterococcus faecalis [30]): 64 µg/mL (≈ 117 µM); MIC (Staphylococcus aureus [31]): 32 µg/mL (≈ 58.7 µM); MIC (Escherichia coli [32]): 32 µg/mL (≈ 58.7 µM); MIC (Staphylococcus aureus [33]): 16 µg/mL (≈ 29.3 µM); MIC (Pseudomonas aeruginosa [34]): 128 µg/mL (≈ 235 µM)
CCO/N=C1/CN(c2nc3c(cc2F)c(=O)c(C(=O)O)cn3C2CC2)CC1(C)CNC1CC1 (stereo not given) | 4 (≈ 8.74 µM) | > 128 | 4 (≈ 8.74 µM) | 0.125 (≈ 0.273 µM) | 4 (≈ 8.74 µM) | 32 (≈ 69.9 µM) | 4 (≈ 8.74 µM) | 32 (≈ 69.9 µM) | 64 (≈ 140 µM) | 64 (≈ 140 µM) | < 0.25 | > 128 | 8 (≈ 17.5 µM) | 64 (≈ 140 µM) | < 0.008 | 128 (≈ 280 µM) | 4 (≈ 8.74 µM) | 0.25 (≈ 0.546 µM) | 2 (≈ 4.37 µM) | 64 (≈ 140 µM) | MIC (Enterococcus faecium [21]): 4 µg/mL (≈ 8.74 µM); MIC [22]: 4 µg/mL (≈ 8.74 µM); MIC (Enterococcus faecium [23]): 8 µg/mL (≈ 17.5 µM); MIC (Escherichia coli [24]): 32 µg/mL (≈ 69.9 µM); MIC (Escherichia coli [25]): > 128 µg/mL; MIC (Klebsiella pneumoniae [26]): 64 µg/mL (≈ 140 µM); MIC (Klebsiella pneumoniae [27]): > 128 µg/mL; MIC (Klebsiella pneumoniae [28]): 64 µg/mL (≈ 140 µM); MIC (Streptococcus pneumoniae): 0.25 µg/mL (≈ 0.546 µM); MIC (Klebsiella pneumoniae [29]): 128 µg/mL (≈ 280 µM); MIC (Enterococcus faecalis [30]): 16 µg/mL (≈ 35 µM); MIC (Staphylococcus aureus [31]): 0.25 µg/mL (≈ 0.546 µM); MIC (Escherichia coli [32]): 1 µg/mL (≈ 2.19 µM); MIC (Staphylococcus aureus [33]): 0.5 µg/mL (≈ 1.09 µM); MIC (Pseudomonas aeruginosa [34]): 32 µg/mL (≈ 69.9 µM)
